Assay [1] has as its system Puccinia triticina. In words: Antifungal activity against Puccinia recondita f. sp. tritici infected in wheat seedlings at 200 ppm relative to control. Type of assay: functional. The procedure, abridged:
(§1)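 Test suspension sprayed to run-off on Stevens wheat seedlings. Next day inoculated with a Puccinia recondita f. sp. tritici spore suspension. Held 24 h in a saturated atmosphere at 20 °C, then 7 days in a 20 °C growth chamber before disease rating. Rates in ppm. Given as percent control versus untreated control plants.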

Assay [2] deals with Botrytis cinerea. In words: Antifungal activity against Botryotinia fuckeliana infected in orange pixie tomato seedlings at 200 ppm relative to control. Type of assay: functional. The procedure, abridged:
(§2)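 Orange Pixie tomato seedlings sprayed to run-off with test suspension, then inoculated next day with a Botryotinia fuckeliana spore suspension. Kept saturated at 20 °C for 48 h, then 1 more day at 24 °C in a growth chamber before rating. Rates in ppm. Expressed as percent control relative to untreated control plants.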

Assay [3] concerns Botrytis cinerea. Description: Antifungal activity against Botryotinia fuckeliana infected in orange pixie tomato seedlings at 40 ppm relative to control. Type of assay: functional. The essentials: as §2
Assay [4] has as its system Puccinia triticina. In words: Antifungal activity against Puccinia recondita f. sp. tritici infected in wheat seedlings at 40 ppm relative to control. Type of assay: functional. The essentials:
as §1

Assay [5] can be described thus: Antiproliferative activity against human Rhabdomyosarcoma cells after 96 hrs by MTS assay. Type of assay: functional, cell-based. The note with it: Rhabdomyosarcoma cell. The essentials:
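Rhabdomyosarcoma cells (ATCC CCL-136) seeded at 10,000 cells/well and allowed to adhere 1–3 h. Medium then replaced with compound-containing medium over a concentration range. Grown 96 h at 37 °C, 5% CO2. Viable cells read by MTS/PMS formazan after 3–4 h at 37 °C, absorbance 490 nm. Data normalized to solvent-only wells; IC50 in nM.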
(Tetrazolium dyes change colour on reduction, which living cells bring about.)

The test system of assay [6] is Puccinia triticina. In words: Antifungal activity against Puccinia recondita f. sp. tritici infected in wheat seedlings at 10 ppm relative to control. Type of assay: functional. The essentials:
as §1

The subject of assay [7] is Botrytis cinerea. In words: Antifungal activity against Botryotinia fuckeliana infected in orange pixie tomato seedlings at 10 ppm relative to control. Type of assay: functional. The essentials: as §2
Assay [8] relates to Parastagonospora nodorum. Description: Antifungal activity against Stagonospora nodorum infected in wheat seedlings at 200 ppm relative to control. Type of assay: functional. The essentials: (§3)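 Wheat seedlings, treated the day before, inoculated with a Stagonospora nodorum spore suspension. Held in a saturated atmosphere at 20 °C for 48 h, then 5 days in a growth chamber at 22 °C, then disease rated. Rates in ppm. Scored as percent control relative to untreated control plants.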

The target in assay [9] is T1, Tubulin (Bos taurus) (UniProt Q6B856+Q862L2+Q862F3). In words: Induction of bovine tubulin polymerization at 10 uM by microplate reader. Type of assay: protein assay. The essentials: (§4)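 Purified bovine tubulin at 4 mg/ml in 80 mM PIPES pH 6.9, 0.5 mM EGTA, 2 mM MgCl2, 1 mM GTP. Compound added at reaction start at constant DMSO. Polymerization started at 37 °C and followed over time by absorbance at 340 nm. Controls: paclitaxel 10 µM (positive) and 0.5% DMSO (negative).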

Assay [10] has as its system Botrytis cinerea. Description: Antifungal activity against Botryotinia fuckeliana infected in orange pixie tomato seedlings at 2 ppm relative to control. Type of assay: functional. The procedure, abridged: as §2
Assay [11] relates to Parastagonospora nodorum. Description: Antifungal activity against Stagonospora nodorum infected in wheat seedlings at 2 ppm relative to control. Type of assay: functional. The procedure, abridged: as §3
For assay [12], the system named is Puccinia triticina. In words: Antifungal activity against Puccinia recondita f. sp. tritici infected in wheat seedlings at 2 ppm relative to control. Type of assay: functional. The procedure, abridged: as §1
Assay [13] relates to Parastagonospora nodorum. In words: Antifungal activity against Stagonospora nodorum infected in wheat seedlings at 40 ppm relative to control. Type of assay: functional. The essentials:
as §3

Assay [14] relates to Parastagonospora nodorum. Description: Antifungal activity against Stagonospora nodorum infected in wheat seedlings at 10 ppm relative to control. Type of assay: functional. The essentials: as §3
The target of assay [15] is T1, Tubulin (Bos taurus). In words: Induction of bovine tubulin polymerization at 3 uM by microplate reader. Type of assay: protein assay. The essentials: as §4

Calls of active or inactive are those of the source. No cut-off for these calls is given here.

Turning to `CC[C@H](C)Cn1c(-c2c(F)cc(OCCN(C)C)cc2F)c(Cl)nc(-n2cccn2)c1=O`, the Activity with Puccinia triticina [1] was determined as 100%; with Botrytis cinerea [2], 99%; in the assay on Botrytis cinerea [3], 68%; in the assay with Puccinia triticina [4], 91%; in the assay with Puccinia triticina [6] it was 55%; in the assay with Botrytis cinerea [7], 0%. Also, in assay [5], half-maximal inhibition (IC50) required 210 nM.
For `CC(=O)O[C@H]1C(=O)[C@@]2(C)[C@H]([C@H](OC(=O)c3ccccc3)[C@]3(O)C[C@H](OC(=O)[C@H](O)[C@@H](NC(=O)c4ccccc4)c4ccccc4)C(C)=C1C3(C)C)[C@]1(OC(C)=O)CO[C@@H]1C[C@@H]2O` [PACLITAXEL], the results for the Activity with Puccinia triticina [1], in the assay with Parastagonospora nodorum [8] and in the assay on Botrytis cinerea [2] were 95%, 91% and 0%, respectively. Moreover, the outcome at Tubulin (Bos taurus) [9] was Active. The IC50 (usually the concentration at which inhibition is half-maximal) in assay [5] was 8.4 nM.
Consider `CC(C)Cn1c(-c2c(F)cccc2F)c(Cl)nc(-n2cccn2)c1=O`, for which the Activity in the assay with Botrytis cinerea [10] worked out at 75%; in the assay with Parastagonospora nodorum [11], 0%; in the assay with Puccinia triticina [12], 28%; in the assay with Botrytis cinerea [3] it was 99%; with Puccinia triticina [4] it was 100%; in the assay on Parastagonospora nodorum [13], 99%. Also, the Activity is 100% with Puccinia triticina [6], 92% with Parastagonospora nodorum [14] and 97% with Botrytis cinerea [7]. In addition, on Tubulin (Bos taurus) [15], the result was Active.
Consider `CC(C)Cn1c(-c2c(F)cc(F)cc2F)c(Cl)nc(-n2cccn2)c1=O`, for which the Activity in the assay on Botrytis cinerea [10] was 100%; in the assay with Puccinia triticina [1], 100%; in the assay on Parastagonospora nodorum [8], 100%; with Parastagonospora nodorum [11], 0%; in the assay on Botrytis cinerea [2] it was 100%; with Puccinia triticina [12], 92%. Besides, the Activity in the assay on Botrytis cinerea [3] is 100%; in the assay with Puccinia triticina [4], 100%; with Parastagonospora nodorum [13], 100%; in the assay on Puccinia triticina [6] it was 100%; in the assay with Parastagonospora nodorum [14], 90%; in the assay on Botrytis cinerea [7], 100%. The outcome on Tubulin (Bos taurus) [15] was Active.
With `CC[C@H](C)Cn1c(-c2c(F)cc(OCCCNC)cc2F)c(Cl)nc(-n2cccn2)c1=O.Cl`, the Activity was 21% in the assay on Botrytis cinerea [10]; 100% in the assay with Puccinia triticina [1]; 100% in the assay on Parastagonospora nodorum [8]; 0% in the assay on Parastagonospora nodorum [11]; 100% with Botrytis cinerea [2]; 68% in the assay on Puccinia triticina [12]. Also, the Activity with Botrytis cinerea [3] came to 99%; with Puccinia triticina [4], 100%; in the assay on Parastagonospora nodorum [13] it was 88%; with Puccinia triticina [6], 99%; in the assay on Parastagonospora nodorum [14] it was 33%; with Botrytis cinerea [7], 99%. This compound displayed an IC50 in [5] of 0.6 nM.
Regarding `CC[C@H](C)Cn1c(-c2c(F)cc(OC)cc2F)c(Cl)nc(-n2cccn2)c1=O`, the Activity in the assay with Botrytis cinerea [10] worked out at 99%; in the assay with Puccinia triticina [1] it was 100%; in the assay on Parastagonospora nodorum [8] it was 100%; with Parastagonospora nodorum [11] it was 69%; in the assay with Botrytis cinerea [2] it was 99%; with Puccinia triticina [12] it was 99%. The Activity with Botrytis cinerea [3] is 99%; in the assay with Puccinia triticina [4], 100%; in the assay with Parastagonospora nodorum [13], 100%; in the assay with Puccinia triticina [6], 100%; in the assay on Parastagonospora nodorum [14], 100%; with Botrytis cinerea [7], 99%. In [5], the IC50 was determined as 10 nM.

Source of the values: ChEMBL document CHEMBL3739347, “Tubulin modulating antifungal and antiproliferative pyrazinone derivatives” (Bioorg Med Chem, 2016).
